Compound activity: PubChem, several laboratories
HCV NS3 hel inh = inhibitors of Hepatitis C virus NS3 helicase | NS3 helicase DNA unwinding, Cy5 molecular beacon fluorescence | inhibition, % at 10.9 µM | hit rate 0.56% among 290,000;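 active = inhibition above the mean of all tested compounds plus 3 SD, set per campaign, cut at about 35% in these data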
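assay system = NS3 helicase fragment of HCV | buffer or medium = MOPS pH 6.5, MgCl2, DTT, Tween20, BSA | timing = 60 min unwinding reaction at 25 °C after ATP addition | signal = Cy5 beacon fluorescence read at start and 1 h | read-out basis = % inhibition of unwinding | control set = low DMSO, high thioflavine S at 110 µM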
Casp6 inh = inhibitors of human caspase-6. P55212. purified caspase-6, Z-VEID-R110 cleavage fluorescence. inhibition, % at 12.5 µM. hit rate 0.53% among 350,000;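 active = mean inhibition across replicates at least about 35%, with every replicate also reaching that limit, limit read from the data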
DNMT1 block = blocks human DNA methyltransferase DNMT1. DNMT1 molecular beacon, Hinp1I cleavage, fluorescence. AID 588458. P26358. inhibition (reported as % activation of signal), % at 10 µM. hit rate 0.83% among 360,000
NSD2 inh = blocks human histone methyltransferase NSD2. inhibition, % at 12.5 µM. NSD2 peptide methylation, AlphaScreen, 120 min. hit rate 0.54% among 310,000. O96028
AlphaScreen art = counter-screen for NSD2 inhibitors: AlphaScreen artifacts. shares compounds with NSD2 inh. AC35, µM (doses to about 10 µM). hit rate 9.4% among 1,500. AlphaScreen artifact counterscreen, preloaded methylated H4 peptide; call rule not given here
A number is an active result; . = inactive; / = not tested or not shown. Only some compounds are listed: those with a hit (about 1.5% of all), similar ones and a draw of the others. Cut-off read from the data, not from the text of the source, unless noted: active = inhibition above about 50%; inactive = the rest.

SMILES	HCV NS3 hel inh	Casp6 inh	DNMT1 block	NSD2 inh	AlphaScreen art
CC(C)CC#Cc1ccc([C@H]2[C@@H](CO)N3C(=O)CN(C(=O)NC4CCCC4)C[C@H]23)cc1	/	.	/	/	/
CCN(CC)CCCNC1=C(Cl)C(=O)c2ccccc2C1=O	.	38	.	112	.
C[C@H]1CN([C@@H](C)CO)C(=O)Cc2cc(NS(=O)(=O)c3cccs3)ccc2O[C@H]1CN(C)Cc1ccc(C(=O)Nc2ccccc2N)cc1	/	.	/	/	/
CCOC(=O)C1=NN(C(=O)c2ccc(OC)cc2)C(O)(c2ccc(Cl)cc2)C1 (stereo not drawn)	.	/	.	.	/
Cn1c2ccccc2c(=O)c2c(=O)n(Cc3ccco3)c(-c3ccc(F)cc3)nc21	.	.	.	.	/
O=C(NCc1ccc(Cl)cc1)c1ccc(S(=O)(=O)N2CCCCC2)cc1	/	.	.	52.5	.
O=C(c1cccc(F)c1)N1CC(=O)N2[C@H](CO)[C@@H](c3ccc(-c4cccnc4)cc3)[C@H]2C1	/	.	/	/	/
COc1ccc(S(=O)(=O)N2CCOC2CNC(=O)C(=O)NCc2ccco2)cc1C (stereo not drawn)	.	.	.	.	/
CCCc1cc(=O)[nH]c(SCc2cc(=O)oc3cc(C)c(C(C)C)cc23)n1	.	.	.	78.4	.
O=C1c2c(O)ccc(O)c2C(=O)c2c(NCCNCCO)ccc(NCCNCCO)c21	/	.	.	92.0	2.03µM
CCN(CC)CCNC(=S)Nc1ccc2nc(N3CCCC3)cc(C)c2c1	.	.	.	65.9	.
COc1ccc(CN(C(=O)c2cccc(OC)c2)C2CCS(=O)(=O)C2)cc1 (stereo not drawn)	.	.	.	52.0	.
CCN(CC)c1ccc(/C=N/n2nnnc2N)c(O)c1	.	/	.	.	/
O=C1C=CC(=O)c2c(O)c(N3CCN(CCO)CC3)c(Cl)c(O)c21	/	93	103	103	.
CCN(CC)CCCn1c(=S)[nH]c2ncccc2c1=O	.	/	.	54.8	.
O=Cc1ccc(OC(=O)C2CC(=O)N(c3ccc(F)cc3)C2)cc1 (stereo not drawn)	.	/	.	125	.
O=C(C1CCCC1)N1CC2(C1)[C@H](c1ccccc1)[C@@H](CO)N2Cc1ccccc1F	/	.	/	/	/
COC(=O)c1cccc(C(=O)N2CCCC(C(=O)c3ccccc3OC)C2)c1 (stereo not drawn)	.	.	.	.	/
CNCCCCOc1ccccc1-c1ccccc1	.	.	.	64	.
CCN1CCc2nc3ccccc3c(C(=O)Nc3ccc(NC(C)=O)cc3)c2C1	.	.	.	59.2	.
Nc1ccc2ccc(O)cc2c1	/	.	.	.	/
O=C1C(NS(=O)(=O)c2ccc(Br)cc2)=C(N2CCCCC2)C(=O)c2ccccc21	.	.	.	57.8	2.35µM
O=C(CC(=O)NCCc1ccccc1)NCCc1ccccc1	.	.	.	123.7	.
Cc1ccc(C)c(N2C(=N)S/C(=C\c3ccc(-c4ccccc4C(=O)O)o3)C2=O)c1	.	37.5	.	53.8	.
C[C@H](CO)N1C[C@H](C)[C@@H](CN(C)C(=O)c2ccccc2)OCCCC[C@H](C)Oc2ccc(NS(C)(=O)=O)cc2C1=O	/	.	/	/	/
SMILES	HCV NS3 hel inh	Casp6 inh	DNMT1 block	NSD2 inh	AlphaScreen art
Cc1noc(C)c1S(=O)(=O)Nc1ccc2c(c1)C(=O)N([C@@H](C)CO)C[C@H](C)[C@H](CN(C)S(=O)(=O)c1ccccc1)OCCCC[C@@H](C)O2	/	.	/	/	/
COc1ccc(CC2=CC(=O)c3ccccc3C2=O)cc1	.	.	.	55	.
Cc1ccccc1N=C1NC(=O)/C(=C/c2cccn2-c2cccc(C(=O)O)c2)S1	.	/	/	80.2	.
C[C@H]1CN([C@@H](C)CO)C(=O)Cc2cc(NC(=O)Cn3cnnn3)ccc2O[C@H]1CN(C)Cc1ccccc1	/	.	/	/	/
COc1ccc(CN2CCn3ncc(C(=O)Nc4ccccc4)c3C2=O)cc1	.	/	.	.	/
C[C@H](CO)N1C[C@H](C)[C@H](CN(C)S(=O)(=O)c2cccs2)Oc2c(NC(=O)c3ccncc3)cccc2C1=O	/	.	/	/	/
CC1CC(C)CN(C(=O)C2CCN(S(=O)(=O)c3cccs3)CC2)C1 (stereo not drawn)	.	.	.	50.3	.
COc1ccc(C(c2c(C)[nH]n(-c3ccccc3)c2=O)c2c(C)[nH]n(-c3ccccc3)c2=O)cc1OC	.	/	.	97.5	.
CCCCCCC(=O)N(O)C1CC(=O)N(c2ccc(C)cc2)C1=O (stereo not drawn)	.	/	.	.	/
O=C(CCc1ccccc1)NCCCN1CCOCC1	.	/	.	98.2	.
Cc1ccc(C(=O)NCCn2c(N)c(C#N)c3nc4ccccc4nc32)cc1	.	/	.	55.3	.
CCC(=O)NC1=C(NC(C)c2ccccc2)C(=O)c2ccccc2C1=O (stereo not drawn)	.	/	.	.	/
Cc1ccc(NC(=O)CCC(=O)OCC(F)(F)C(F)F)cc1	.	/	.	120.9	.
CN(C)CCNc1ncnc2oc(-c3ccccc3)c(-c3ccccc3)c12	.	.	.	50.9	.
Cc1ccc(C(C[N+](=O)[O-])c2c(C)[nH]n(-c3ccccc3)c2=O)cc1 (stereo not drawn)	.	.	.	102.9	.
CN1[C@@H]2Cn3c(ccc(/C=C/c4ccccc4)c3=O)[C@H]1[C@@H](C(=O)NC1CCC1)[C@@H]2CO	/	.	/	/	/
C[C@@H]1CN([C@@H](C)CO)C(=O)c2c(c3ccccc3n2C)-c2ccccc2CO[C@@H]1CN(C)Cc1ccc(Oc2ccccc2)cc1	/	.	/	/	/
CC(=O)N=Cc1c(C)c(C#N)c(=O)n(C)c1O	.	.	.	100.7	.
CC(=O)N1C2CCCCC2S[C@H]2CCCCC21 (stereo partly drawn)	.	/	.	57	.
O=C(Nc1ccccc1)N(CCCN1CCOCC1)Cc1cc2cc3c(cc2[nH]c1=O)OCCO3	.	/	.	.	/
